Bioassay records: PubChem, several laboratories
Compounds with a hit are over-represented: about 12% of the library has one in this group of screens.
Lmaj promast = Leishmania major promastigote growth inhibition. Leishmania major promastigotes, resazurin fluorescence viability. inhibition, % at 10 µM. 9% of 200,000 active. AID 1063; in the data active = inhibition above about 50%;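 also: promastigotes grown with compound for 44 hours at 28 °C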
MT stabilizer = stabilizes microtubules in HeLa cells; HeLa tubulin immunostaining HCS, 24 h; share of cells brighter than vehicle mean+2SD; % tubulin-high responders, % at 10 µM; 0.83% of 200,000 active; AID 2205;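 active = plate Z-score above 3 for both tubulin-high and condensed-nucleus cell shares, with cell loss under 80%, at 10 µM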;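 also: anti alpha tubulin signal scored within the nucleus-defined area of each cell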
Autophagy mod = autophagy modulation, high-content screen | MEF GFP-LC3 puncta imaging; test concentration mostly 10 µM | calls only at 10 µM (by protocol) | 0.98% of 190,000 active;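 active = percentage of spot-positive cells more than 3 SD above its plate mean, without a fluorescence outlier flag or 80% toxicity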;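 also: spot-positive cell cutoff set from DMSO-treated cells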
Dynein cargo inh = dynein cargo transport inhibition | 3617.4 mouse cells, GR-EGFP nuclear translocation imaging; test concentration mostly 20 µM; stimulated with dexamethasone, 1 µM; hits give low values | z-score, hits read low | 0.47% of 220,000 active | AID 1381;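 active = plate z-score of nuclear minus cytoplasmic receptor signal below a set negative limit, without overly bright fluorescence or cell loss, cut at about -3.5 in these data, passing the limit was not always enough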;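 also: z-score of nuclear minus cytoplasmic ring GR-EGFP intensity difference per well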
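Buffer or medium: Induction medium lacking tetracycline, stripped serum | Also added: Dexamethasone agonist, 1.0 µM final, for 30 min | Timing: 48 h induction, 1 h compound, 30 min dex at 37 °C | Detection: Formaldehyde fixation, Hoechst nuclear stain, 10x automated fluorescence imaging | Measure: Nuclear versus cytoplasmic GR-EGFP signal, averaged per well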
bCat nuc transl = modulators of beta-catenin nuclear translocation; HeLa beta-catenin nuclear translocation, immunofluorescence imaging; nuclear translocation activity, % at 5 µM; 0.3% of 190,000 active;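 active = nuclear translocation activity above 50% at 5 µM, with a well cell count of 50 or more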;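 also: per-cell ratio of nuclear to cytoplasmic median beta-catenin stain intensity; plate controls were DMSO negative control for no effect and GSK-3 inhibitor IX positive control for full effect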
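Test system: human HeLa cell line; Doses: 5 µM primary, 0.02–20 µM confirmation; Incubation: 24 h compound exposure, 37°C; Detection: beta-catenin immunofluorescence imaging with DAPI; Read-out: beta-catenin nuclear/cytoplasmic ratio, % activation.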
CHOP inhibitor = inhibitors of CHOP induction in ER stress response; CHO-K1 CHOP-promoter luciferase, tunicamycin-induced, 15-18 h; inhibition, % at 10 µM; 3.8% of 220,000 active; AID 2732;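 active = compounds that reduced the stress-induced luciferase reporter signal by more than about 70% of percent inhibition, limit read from the data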;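 also: 0% = tunicamycin plus vehicle and 100% = wells without tunicamycin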
* = called active by the depositor.

For CC(NC(=O)CSc1nc2c(c(C(F)(F)F)n1)CCc1ccccc1-2)c1ccccc1 (centres undefined) the results were Lmaj promast 36, MT stabilizer 2, Autophagy mod inactive, Dynein cargo inh -0.33, bCat nuc transl 1 and CHOP inhibitor 38.
Screening CCOC(=O)c1ccc(Oc2cc(C)nc(Cl)n2)cc1 returned Dynein cargo inh -0.61, bCat nuc transl -1 and CHOP inhibitor 3.
`COc1ccccc1N1CCN(CC(O)c2ccc3cc[nH]c3c2)CC1` (centres undefined) gave Lmaj promast 89*, MT stabilizer 7, Dynein cargo inh -1.5, bCat nuc transl -1 and CHOP inhibitor 1.
`C/C(=N\Nc1ccc(Cl)cc1)c1c(O)cc(C)oc1=O` gave Lmaj promast -4, MT stabilizer 2, Autophagy mod inactive, Dynein cargo inh -0.7, bCat nuc transl -4 and CHOP inhibitor 8.
CCCCN(C)CCNC(=O)c1ccc(Cn2c(=S)[nH]c3ccc(Br)cc3c2=O)cc1 was read as Lmaj promast 90*, MT stabilizer 2, Autophagy mod inactive, Dynein cargo inh -0.17, bCat nuc transl 2 and CHOP inhibitor -4.
CCn1c2c(c(=N)c3c1CCC3)CCCC2 was read as Dynein cargo inh -0.72, bCat nuc transl 0 and CHOP inhibitor -2.
For Cc1ccc(Cn2nc(-c3ccccc3)nc2-c2ccccc2)cc1 the results were Lmaj promast 26, MT stabilizer 2, Autophagy mod inactive, Dynein cargo inh -0.5 and CHOP inhibitor 75*.
`O=C(NC1CC1)C1=C[C@@H](C2CC2)C[C@@H](OCc2ccc(CO)cc2)O1` gave Dynein cargo inh -1.3, bCat nuc transl 1 and CHOP inhibitor 12.
Cc1cccc(C)c1NC(=O)c1ccc(-c2ccc(Cl)cc2Cl)o1 was read as Lmaj promast 91*, MT stabilizer 0, Autophagy mod inactive, Dynein cargo inh 1.4, bCat nuc transl 0 and CHOP inhibitor 60.
`CC1(C)C2CC=C(/C=N/NC(=O)c3ccc(O)cc3)C1C2` (centres undefined) gave Lmaj promast 94*, MT stabilizer 5, Autophagy mod inactive, Dynein cargo inh 0.93, bCat nuc transl -2 and CHOP inhibitor -4.
Cc1ccc(N(CCC(=O)NC(C)(C)C)S(=O)(=O)c2ccc(C)cc2)cc1 was read as Lmaj promast 0, MT stabilizer 2, Autophagy mod active, Dynein cargo inh 0.33, bCat nuc transl 0 and CHOP inhibitor 24.
Screening CC1CCN(c2nc3nonc3nc2Nc2ccc(F)cc2)CC1 returned Lmaj promast 33, MT stabilizer 3, Autophagy mod inactive, Dynein cargo inh 0.11, bCat nuc transl 1 and CHOP inhibitor 9.
`O=C(C[n+]1cc(-c2ccccc2)n2c1CCCCC2)c1ccc(Cl)cc1` gave Lmaj promast 70*, MT stabilizer 5, Autophagy mod inactive, Dynein cargo inh 1.5, bCat nuc transl 0 and CHOP inhibitor 1.
`Oc1ccc(C2=NNC(=NCc3ccc4c(c3)OCO4)SC2)c(O)c1` gave Lmaj promast -5, MT stabilizer 11, Autophagy mod inactive, Dynein cargo inh -0.24, bCat nuc transl 117* and CHOP inhibitor 19.
CC(C)(C)[C@H]1C=C(C(N)=O)O[C@@H](OCc2ccc(CO)cc2)C1 was read as Lmaj promast -8, MT stabilizer 4, Autophagy mod inactive, Dynein cargo inh -0.66, bCat nuc transl -3 and CHOP inhibitor -9.
Screening CCOC(=O)c1cccc(NC(=O)Nc2ccc(OCC)cc2)c1 returned Lmaj promast -4, MT stabilizer 2, Autophagy mod inactive, Dynein cargo inh -0.56, bCat nuc transl -6 and CHOP inhibitor 0.
For CCOC(=O)C1=c2/c(=C/c3ccncc3)c(N)c(C(=O)OC)n2C(=O)C(c2ccncc2)S1 (centres undefined) the results were Lmaj promast 56*, MT stabilizer 2, Autophagy mod inactive, Dynein cargo inh 1.6, bCat nuc transl -2 and CHOP inhibitor 24.
For Cc1cc(C(=O)OCC(=O)NCc2ccco2)c(C)n1-c1ccc(F)cc1 the results were Lmaj promast -5, MT stabilizer 17*, Autophagy mod inactive, Dynein cargo inh -1.3 and bCat nuc transl 82*.
For Cc1cc(C)c2c(N)c3ccccc3nc2n1 the results were Lmaj promast 101*, MT stabilizer 2, Autophagy mod inactive, Dynein cargo inh -0.85, bCat nuc transl 2 and CHOP inhibitor 13.
For CCN1C(=O)c2cccc3c(S(=O)(=O)Nc4ccncc4)ccc1c23 the results were Lmaj promast -3, MT stabilizer 2, Autophagy mod inactive, Dynein cargo inh -2, bCat nuc transl -3 and CHOP inhibitor -13.
`CN=c1scc(-c2cccs2)n1/N=C/c1ccccc1O` gave Lmaj promast 86*, MT stabilizer 3, Autophagy mod inactive, Dynein cargo inh 1 and CHOP inhibitor 94*.
Screening Cc1cc(=O)oc2cc(OCC(=O)N3c4ccccc4CC3C)ccc12 (centres undefined) returned Lmaj promast -1, MT stabilizer 51*, Autophagy mod inactive, Dynein cargo inh -0.11 and bCat nuc transl -7.
`CC(NC(=O)Cc1ccc([N+](=O)[O-])cc1)c1ccc2c(c1)OCO2` (centres undefined) gave Dynein cargo inh -0.13, bCat nuc transl 1 and CHOP inhibitor -8.
For O=C(CNS(=O)(=O)c1ccc(F)cc1)Nc1ccc(C(F)(F)F)cc1 the results were Lmaj promast 38, MT stabilizer 1, Autophagy mod inactive, Dynein cargo inh 0.91 and CHOP inhibitor 64.
For Cc1ccc(CC(=O)NCCS(=O)c2ccc(C)cc2)cc1 (centres undefined) the results were Lmaj promast -8, MT stabilizer 4, Autophagy mod inactive, Dynein cargo inh 0.0031, bCat nuc transl -2 and CHOP inhibitor -7.
COc1ccccc1C(=O)Oc1ccccc1C(=O)Nc1ccccc1 was read as Lmaj promast -7, MT stabilizer 1, Autophagy mod inactive, Dynein cargo inh -1.5, bCat nuc transl 0 and CHOP inhibitor 31.
`CC1CCN(c2ccc(C(=O)Nc3ccc4c(c3)OCO4)cc2[N+](=O)[O-])CC1` gave Lmaj promast 98*, MT stabilizer 2, Autophagy mod inactive, Dynein cargo inh -0.98, bCat nuc transl 0 and CHOP inhibitor 18.
Screening O=C(CCC(=O)c1ccc(F)cc1)Nc1cccc(C(F)(F)F)c1 returned Lmaj promast -8, MT stabilizer 3, Autophagy mod inactive, Dynein cargo inh -0.54, bCat nuc transl -1 and CHOP inhibitor 51.
